# Screening data from PubChem BioAssay.
# Rows were chosen to be rich in hits. Some 1.9% of all compounds tested hit in one or more screens of this group.
# CHRM5 antagonist = blocks acetylcholine activation of human M5 receptor. P08912. hit rate 0.59% among 360,000. AID 624040. inhibition, % at 3 µM. CHO-hM5 cells, Fluo-8 calcium fluorescence, ACh EC80;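 active = inhibition above a per-plate cutoff, the mean of that plate's test compounds plus 3 SD, cut at about 27% in these data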;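 note: 0% = acetylcholine EC80 with DMSO and 100% = DMSO without agonist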
# Target sequence (P08912 whole entry, looked up): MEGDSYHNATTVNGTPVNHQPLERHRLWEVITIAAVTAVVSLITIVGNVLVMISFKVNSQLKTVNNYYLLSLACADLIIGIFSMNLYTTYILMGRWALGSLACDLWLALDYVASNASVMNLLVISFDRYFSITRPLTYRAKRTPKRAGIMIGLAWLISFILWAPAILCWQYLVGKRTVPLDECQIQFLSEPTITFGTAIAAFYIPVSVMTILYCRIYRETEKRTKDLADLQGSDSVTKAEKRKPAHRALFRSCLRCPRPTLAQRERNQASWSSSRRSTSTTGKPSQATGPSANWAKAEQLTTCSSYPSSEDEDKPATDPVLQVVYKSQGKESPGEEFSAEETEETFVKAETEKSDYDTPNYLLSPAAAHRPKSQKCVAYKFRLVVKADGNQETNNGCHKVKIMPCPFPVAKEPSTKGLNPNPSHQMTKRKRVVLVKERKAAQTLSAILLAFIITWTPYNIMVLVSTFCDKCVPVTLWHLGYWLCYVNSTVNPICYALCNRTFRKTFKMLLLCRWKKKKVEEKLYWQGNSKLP
# CHRM5 PAM = potentiates acetylcholine response at human M5 receptor; CHO-K1 hM5, Fluo-8 calcium, ACh EC20 PAM; 0% = ACh EC20, 100% = ACh EC100; activation, % at 3 µM; hit rate 0.3% among 360,000; AID 624038;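 active = activation above the run cutoff, the mean activation of all test compounds plus 3 SD, cut at about 18% in these data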
#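 System – CHO-K1 hM5 cells · Compound – 3 µM, single dose · Incubation – compound preincubation 140 s before EC20 acetylcholine addition · Technique – Fluo-8 calcium fluorescence · Measure – Max/basal fluorescence ratio as % of EC20–EC100 ACh window · Benchmarks – low control EC20 acetylcholine (0%), high control EC100 acetylcholine (100%) · Replication – singlicate, one well per test compound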
# M5 ag = agonists of human muscarinic M5 receptor (CHRM5); P08912; CHO-K1 hM5 cells, Fluo-8 calcium fluorescence; 0% DMSO wells, 100% maximal acetylcholine response; activation, % at 3 µM; hit rate 0.19% among 360,000; AID 624037;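 active = activation above the run's mean over test compounds plus 3 SD, cut at about 23% in these data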;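 note: signal is peak over basal fluorescence ratio across the kinetic read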
# M4 PAM = CHRM4 positive allosteric modulation; P08173; CHO-K1 hM4/Gqi5, Fluo-8 calcium fluorescence, ACh EC20; 0% = ACh EC20, 100% = maximal ACh; activation, % at 3 µM; hit rate 0.4% among 360,000;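 active = activation above its plate's cutoff, the mean activation of sample wells plus 3 SD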
# M4 antag = CHRM4 antagonism in calcium assay; P08173; CHO-hM4 cells, ACh EC80, Fluo-8 calcium fluorescence; inhibition, % at 3 µM; hit rate 0.73% among 360,000;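 active = inhibition above its plate's cutoff, the mean inhibition of sample wells plus 3 SD, cut at about 27% in these data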;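 note: 0% = acetylcholine EC80 with DMSO and 100% = DMSO without agonist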
# M4 ag = agonists of human muscarinic M4 receptor (CHRM4); P08173; CHO-K1 hM4/Gqi5, Fluo-8 calcium fluorescence; vehicle 0%, full acetylcholine response 100%; activation, % at 3 µM; hit rate 0.14% among 360,000;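 active = activation above the run mean over all test wells plus 3 SD, cut at about 32% in these data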;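 note: peak over basal fluorescence ratio per well then scaled between controls; 0% = DMSO wells and 100% = acetylcholine at EC100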
# * hit, by the source's call.
SMILES,CHRM5 antagonist,CHRM5 PAM,M5 ag,M4 PAM,M4 antag,M4 ag
NS(=O)(=O)c1ccc(NC(=O)Nc2ccc(C(F)(F)F)cc2)cc1,-2,3,6,-4,5,0
COc1cccc2c1cc1c(=O)n(CC(=O)NCCCN3CCCCC3)nc(C)n12,-2,1,-6,1,5,0
Cc1occc1C(=O)NNC(=O)Nc1ccc(F)cc1F,-2,-3,2,-5,3,1
CC1CCCCN1C(=O)CSc1nc(N)nc(N)n1 (stereo not drawn),10,-4,0,26*,-6,1
CSc1ccc(Cn2c(C)c(C(=O)NCc3cccc(Cl)c3)sc2=O)cc1,-2,-8,1,-10,-9,6
O=C(COC(=O)c1ccc(Cl)nc1)NC1CCCCCC1,2,0,0,26*,-1,0
Fc1cc(F)cc(Nc2nc(Cl)nc(NC3CCCC3)n2)c1,1,-13,-7,-3,-5,-1
O=C(O)C1CCCCC1C(=O)NCCCn1ccnc1 (stereo not drawn),1,-1,-2,-7,16,0
O=C(COc1ccc(Cl)cc1Br)N1CCN(c2ncccn2)CC1,4,-5,-3,3,-23,9
Nc1nc(N2CCN(c3ccccn3)CC2)nc2ccccc12,13,-10,-8,-18,27*,2
CCOC(=S)SCc1cn2cccc(C)c2n1,7,2,2,7,-2,1
O=C(CC1Sc2ccccc2NC1=O)NCc1ccc(Cl)cc1 (stereo not drawn),4,2,-1,3,-3,1
CCn1c(SCC(=O)N(Cc2ccccc2)C2CCS(=O)(=O)C2)nc2ccccc2c1=O (stereo not drawn),-2,1,0,31*,-6,-1
Cc1c(P(=S)(c2ccccc2)c2ccccc2)[n+]2ccccc2n1C/C=C/c1ccccc1,22,-18,-4,-11,29*,1
Cc1cc(C)c2c(n1)sc1c(N3CCCCC3)ncnc12,0,4,-2,23*,-9,2
Cc1cc(NC(=O)c2cc([N+](=O)[O-])cc([N+](=O)[O-])c2)no1,10,1,3,15*,2,2
CC(C)CCC(=O)N1CCOC1=O,4,6,4,9,-12,0
CCOc1ccc(NC(=O)/C(C#N)=C\c2ccc(N3CCCC3)c(C)c2)cc1,50*,-14,40*,-2,11,9
O=C(O)c1cccc(S(=O)(=O)NCCC(c2ccccc2)c2ccccc2)c1,0,12,-7,23*,-26,1
C[N+](C)(C)CC/C=C1/c2ccccc2CSc2ccccc21,99*,-26,-12,-18,96*,0
O=C(NC(c1ccc(-c2ccccc2)cc1)c1cnccn1)C1CCN(CCCOc2ccccc2)CC1 (stereo not drawn),4,-6,7,-14,4,36*
O=C(NCc1ccccn1)c1ccc(=O)oc1,-3,1,1,31*,10,1
Cc1ccc(Cl)cc1N1CCN(Cc2cc(=O)n3ccsc3n2)CC1,-14,19*,0,2,-17,5
CC1CCCN(CCC(=O)c2ccccc2)C1 (stereo not drawn),2,-3,4,9,2,1
S=c1[nH]nc(CN2CCCCC2)n1-c1ccc(Cl)cc1,10,-12,2,-7,2,15
SMILES,CHRM5 antagonist,CHRM5 PAM,M5 ag,M4 PAM,M4 antag,M4 ag
Cc1c(O)c(S(=O)(=O)c2ccccc2)c(=O)n(-c2ccccc2)c1-c1ccccc1,4,0,-3,10,27*,1
CCOc1ccc(C(=O)NCc2ccc3c(c2)OCO3)cc1OCC,-1,0,2,-1,9,2
COc1ccccc1C(=O)NCCC(=O)Nc1ccc(OC(F)(F)F)cc1,2,3,-3,13,12,1
CC(=NNC(=S)N1CCN(c2ccccn2)CC1)c1nccs1,29*,-21,-7,-5,43*,4
COC(=O)c1sccc1NC(=O)Nc1ccc(Cl)c(Cl)c1,17,-12,-1,-19,28*,4
CC(C)Cn1c(-c2ccc(F)cc2)n[nH]c1=S,3,-4,-10,-11,18,-1
CCOC(=O)CCc1c(C)n(CC)c2cc(-c3ccccc3OC)nn2c1=O,0,13,-9,19*,-9,-1
COc1cc(CNCc2ccccn2)ccc1OCc1ccc(Cl)cc1Cl,11,-6,-2,-21,33*,23
O=C(O)c1c(C(=O)O)c(-c2ccc(Br)cc2)n2c1CSC2,4,3,2,3,1,1
CSc1cccc(NC(=O)c2ccc(NC3=NC4CS(=O)(=O)CC4S3)cc2)c1 (stereo not drawn),4,-5,1,-2,-1,0
O=C(CN1C(=O)/C(=C2/SC(=S)N(CCS(=O)(=O)O)C2=O)c2ccccc21)Nc1cccc(Br)c1,8,-5,0,0,4,0
Cc1cccc(CN2C(=O)/C(=C\c3ccc(C(=O)NCCN4CCOCC4)cc3)Sc3ccccc32)c1,31*,-13,-2,-10,18,23
Cc1cccc(C)c1NC(=O)c1ccc([N+](=O)[O-])s1,3,11,-5,25*,-16,2
CC12CCC3C(=CCc4cc(O)ccc43)C1CC(=NO)C2O (stereo not drawn),11,-1,24*,3,-16,5
O=C(OCc1ccccn1)c1ccc(COc2ccc3ccccc3c2)o1,19,-21,-2,-29,10,12
CCCCn1c(N)c(N(CCC(C)C)C(=O)COC(=O)c2ccc3ccccc3c2)c(=O)[nH]c1=O,-10,6,2,23*,-18,1
CC[N+](C)(CC)CCC/C(=N/O)C(O)(c1ccccc1)c1ccccc1,14,-22,-18,-14,33*,0
